In brackets after ≈: the same amount, converted by molar mass. Activity calls are given as the source filed them. The calls are words filed in the database; no cut-off is given here.
Key:
[1] = Cytotoxicity against African green monkey Vero cells assessed as reduction in cell viability incubated for 72 hrs by neutral red uptake assay; assay type: toxicity, cell-based; conditions: chlorocebus sabaeus
Method in brief: (§1)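 Cells grown in DMEM with 10% FBS. HepG2 seeded at 4 × 10³ and Vero at 2 × 10³ cells/well, 24 h before dosing. Compounds at 1, 5 and 20 μM in 1% DMSO for 72 h at 37 °C, 5% CO2. MTT readout: 5 mg/mL reagent for 4 h, absorbance at 595 nm. Neutral red readout: 25 μg/mL dye for 3 h, then acid-ethanol desorb. Viability is expressed relative to 1% DMSO controls.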

[2] = Chemical stability in 0.1 M NH4HCO3 solution at pH 9.1 assessed as parent compound remaining at 1 to 10 uM measured after 24 hrs by HPLC-EM/MS analysis; assay type: physicochemical; conditions: dose 1-10 µM, read-out: Stability
Method in brief: (§2)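 Compounds at 1–10 μM incubated 24 h at 37 °C in three media: pH 1.2 (0.1 M HCl), pH 7.4 (PBS) and pH 9.1 (0.1 M NH4HCO3). Remaining parent compound quantified afterward.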

[3] = Solubility of compound in 0.1 M HCl solution at pH 1.2 at 1 mg incubated for 4 hrs under shaking conditions by liquid chromotography; assay type: physicochemical
Method in brief: (§3)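 1 mg of compound was added to 1 mL of PBS pH 7.4 or 0.1 M HCl, in triplicate. Suspensions were vortexed 1 min, shaken 4 h at 25 °C, then centrifuged 13000 rpm for 15 min at 25 °C. Supernatant was quantified by reverse-phase UHPLC (UV 260–280 nm) against a single-point calibration of compound in DMSO.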

[4] = target: T1, Enoyl-[acyl-carrier-protein] reductase [NADH] (Mycobacterium tuberculosis, UniProt P9WGR1); assay: Inhibition of Mycobacterium tuberculosis InhA-catalysed chemical reaction in presence of NADH measured for 1 min by UV/Visible spectrophotometry
T1 sequence (P9WGR1 whole entry): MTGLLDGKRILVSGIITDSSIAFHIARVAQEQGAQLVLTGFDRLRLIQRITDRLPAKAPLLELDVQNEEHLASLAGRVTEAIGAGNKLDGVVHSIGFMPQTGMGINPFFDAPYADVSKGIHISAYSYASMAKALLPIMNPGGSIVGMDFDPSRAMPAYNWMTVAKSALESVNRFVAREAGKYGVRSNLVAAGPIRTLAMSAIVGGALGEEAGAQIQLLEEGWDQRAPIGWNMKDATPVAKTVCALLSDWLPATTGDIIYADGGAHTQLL
Method in brief: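 Recombinant MtInhA reaction at 25 °C in 100 mM Pipes pH 7.0, started by adding 2.2 μM enzyme and followed for 1 min. Substrate is DD-CoA, made from 2-trans-dodecenoic acid and CoA.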

[5] = Selectivity index, ratio of CC50 for human HepG2 cells by MTT assay to MIC for pan-sensitive Mycobacterium tuberculosis H37Rv ATCC 27294; assay type: toxicity; conditions: read-out: Selectivity Index
Escherichia coli = assay: Antibacterial activity against Escherichia coli ATCC 25922 assessed as inhibition of bacterial growth at 20 uM by broth microdilution method; assay type: functional, organism-based
Method in brief: (§4)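 Broth microdilution in triplicate against a small bacterial panel, with compounds tested at 20 μM for growth inhibition.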

[6] = target: T2, Enoyl-[acyl-carrier-protein] reductase [NADH] (Mycobacterium tuberculosis) (UniProt P9WGR1); assay: Binding affinity to Mycobacterium tuberculosis InhA assessed as change in enthalpy at 250 uM in presence of NADH by fluorescence spectroscopy
T2 sequence (whole entry): T1 sequence (P9WGR1 whole entry)

[7] = Metabolic stability in rat liver microsomes assessed as intrinsic clearance at 2 uM measured upto 30 mins by HPLC/MS/MS analysis; assay type: ADME, Microsome; conditions: read-out: CLH
Method in brief: (§5)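 Compounds at 2 μM incubated at 37 °C with 1 mg/mL rat liver microsomes containing NADPH. Parent compound consumption followed over time.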

[8] = system: Mycobacterium tuberculosis; assay: Antibacterial activity against pan-sensitive Mycobacterium tuberculosis H37Rv ATCC 27294 measured after 7 days by resazurin dye based assay; assay type: functional; conditions: H37Rv ATCC 27294, 168 h, time 7 day
Method in brief: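 Resazurin reduction microplate assay (REMA) in Middlebrook 7H9 broth with 10% ADC and 5% DMSO. Compounds come from 2 mg/mL DMSO stocks and are 2-fold serially diluted, top concentration 0.08–40 μg/mL depending on solubility. MIC is the lowest concentration preventing the blue-to-pink colour change. Three independent experiments; the reported value is the modal or the highest value.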

Staphylococcus aureus = assay: Antibacterial activity against Staphylococcus aureus ATCC 25923 assessed as inhibition of bacterial growth at 20 uM by broth microdilution method; assay type: functional, organism-based; method in brief: as §4
[9] = Permeability of compound at 10 uM measured after 5 hrs by PAMPA assay; assay type: ADME; conditions: read-out: permeability
Method in brief: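 PAMPA: compounds at 10 μM in 2% DMSO added to a pH 7.4 donor phase, 5 h at room temperature. Receptor-side concentration (pH 7.4) measured to derive permeation rate. Alprenolol is the analytical control.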

[10] = target: T1, Enoyl-[acyl-carrier-protein] reductase [NADH]; assay: Noncompetitive inhibition of Mycobacterium tuberculosis InhA using DD-CoA as substrate assessed as inhibition constant for enzyme-inhibitor binary complex in presence of varying concentrations of NADH by double reciprocal plot analysis
[11] = target: T1, Enoyl-[acyl-carrier-protein] reductase [NADH]; assay: Noncompetitive inhibition of Mycobacterium tuberculosis InhA using DD-CoA as substrate assessed as inhibition constant for enzyme-substrate-inhibitor ternary complex in presence of varying concentrations of NADH by double reciprocal plot analysis
[12] = target: T2, Enoyl-[acyl-carrier-protein] reductase [NADH] (Mycobacterium tuberculosis); assay: Binding affinity to Mycobacterium tuberculosis InhA assessed as gibbs free energy change at 250 uM in presence of NADH by fluorescence spectroscopy
Method in brief: (§6)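 Titration of pre-formed MtInhA:NADH complex (2 mL of 3 μM enzyme with 20 μM NADH), adding microliter aliquots of 250 μM ligand stock with dilution kept ≤1%. Intrinsic fluorescence read at 295 nm excitation, 310–500 nm emission. Temperatures 15, 20, 25 and 30 °C. KD is fitted to a hyperbolic isotherm. ΔH°, ΔS° and ΔG° come from van't Hoff analysis of KD across temperatures.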

[13] = Selectivity index, ratio of CC50 for human HepG2 cells by neutral red uptake assay to MIC for pan-sensitive Mycobacterium tuberculosis H37Rv ATCC 27294; assay type: toxicity; conditions: read-out: Selectivity Index
Acinetobacter baumannii = assay: Antibacterial activity against multidrug-resistant Acinetobacter baumannii clinical isolates assessed as inhibition of bacterial growth at 20 uM by broth microdilution method; assay type: functional, organism-based; method in brief: as §4
[14] = Cytotoxicity against human HepG2 cells assessed as reduction in cell viability incubated for 72 hrs by MTT assay; assay type: toxicity, cell-based; method in brief: as §1
[15] = Cytotoxicity against African green monkey Vero cells assessed as reduction in cell viability incubated for 72 hrs by MTT assay; assay type: toxicity, cell-based; conditions: chlorocebus sabaeus; method in brief: as §1
[16] = Cytotoxicity against human HepG2 cells assessed as reduction in cell viability incubated for 72 hrs by neutral red uptake assay; assay type: toxicity, cell-based; method in brief: as §1
[17] = Selectivity index, ratio of CC50 for African green monkey Vero cells by neutral red uptake assay to MIC for pan-sensitive Mycobacterium tuberculosis H37Rv ATCC 27294; assay type: toxicity, cell-based; conditions: read-out: Selectivity Index
[18] = Chemical stability in 0.1 M HCl solution at pH 1.2 assessed as parent compound remaining at 1 to 10 uM measured after 24 hrs by HPLC-EM/MS analysis; assay type: physicochemical; conditions: dose 1-10 µM, read-out: Stability; method in brief: as §2
[19] = Metabolic stability in rat liver microsomes assessed as half life at 2 uM measured upto 30 mins by HPLC/MS/MS analysis; assay type: ADME, Microsome; method in brief: as §5
[20] = target: T2, Enoyl-[acyl-carrier-protein] reductase [NADH] (Mycobacterium tuberculosis); assay: Time dependent inhibition of Mycobacterium tuberculosis InhA
[21] = target: T1, Enoyl-[acyl-carrier-protein] reductase [NADH]; assay: Binding affinity to Mycobacterium tuberculosis InhA assessed as dissociation constant at 250 uM at 25 degreeC in presence of NADH by fluorescence spectroscopy; method in brief: as §6
[22] = Solubility of compound in PBS at pH 7.4 at 1 mg incubated for 4 hrs under shaking conditions by liquid chromotography; assay type: physicochemical; method in brief: as §3
Klebsiella pneumoniae = assay: Antibacterial activity against multidrug-resistant Klebsiella pneumoniae clinical isolates assessed as inhibition of bacterial growth at 20 uM by broth microdilution method; assay type: functional, organism-based; method in brief: as §4
[23] = Chemical stability in PBS at pH 7.4 assessed as reduction in parent compound at 1 to 10 uM measured after 24 hrs by HPLC-EM/MS analysis; assay type: physicochemical; conditions: dose 1-10 µM, read-out: Drug degradation; method in brief: as §2
[24] = target: T2, Enoyl-[acyl-carrier-protein] reductase [NADH] (Mycobacterium tuberculosis); assay: Binding affinity to Mycobacterium tuberculosis InhA assessed as change in entropy at 250 uM in presence of NADH by fluorescence spectroscopy
[25] = Chemical stability in PBS at pH 7.4 assessed as parent compound remaining at 1 to 10 uM measured after 24 hrs by HPLC-EM/MS analysis; assay type: physicochemical; conditions: dose 1-10 µM, read-out: Stability; method in brief: as §2
[26] = target: T1, Enoyl-[acyl-carrier-protein] reductase [NADH]; assay: Competitive inhibition of Mycobacterium tuberculosis InhA using varying concentrations of DD-CoA as substrate assessed as inhibition constant for enzyme-inhibitor binary complex in presence of NADH by Lineweaver-Burk plot analysis
Method in brief: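 Steady-state kinetics with recombinant MtInhA in 100 mM Pipes pH 7.0 at 25 °C. NADH fixed at 60 μM, DD-CoA varied 15–135 μM, inhibitor at fixed-varied levels of 0.2–4 μM. Kis is fitted to the competitive inhibition equation.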

[27] = Selectivity index, ratio of CC50 for African green monkey Vero cells by MTT assay to MIC for pan-sensitive Mycobacterium tuberculosis H37Rv ATCC 27294; assay type: toxicity, cell-based; conditions: read-out: Selectivity Index
[28] = system: Mycobacterium tuberculosis; assay: Bactericidal activity in Mycobacterium tuberculosis H37Rv ATCC 27294 infected in CF-1 mouse assessed as reduction in bacterial growth in lungs at 150 uM/kg, po administered daily for 14 days starting from 7 days post infection; assay type: functional, organism-based; conditions: time 14.0 day
Method in brief: (§7)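 Lung and spleen homogenates plated for CFU counts and compared with vehicle and early-control groups.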

[29] = target: T1, Enoyl-[acyl-carrier-protein] reductase [NADH]; assay: Binding affinity to Mycobacterium tuberculosis H37Rv InhA assessed as dissociation constant in presence of NADH, octenoyl-CoA and KatG
[30] = target: T1, Enoyl-[acyl-carrier-protein] reductase [NADH]; assay: Binding affinity to wild type Mycobacterium tuberculosis InhA assessed as inhibition constant in presence of NADH, DD-CoA by spectrophotometry based analysis
[31] = system: Mycobacterium tuberculosis; assay: Antibacterial activity against Mycobacterium tuberculosis H37Rv ATCC 27294 infected in CF-1 mouse assessed as reversal of bacterial growth in spleen at 150 uM/kg, po administered daily for 14 days starting from 7 days post infection; assay type: functional, organism-based; conditions: time 14.0 day; method in brief: as §7
[32] = target: T1, Enoyl-[acyl-carrier-protein] reductase [NADH]; assay: Binding affinity to wild type Mycobacterium tuberculosis InhA assessed as inhibition constant for formation of enzyme-inhibitor complex in presence of NADH and DD-CoA by spectrophotometry based analysis

## CSc1ccc2nc(C)cc(Nc3ccc(N4CCCCC4)cc3)c2c1
[1]
  CC50 at 72 h: 8500 nM
[2]
  remaining at 24 h, up to 10 µM: 100%
[3]
  solubility thermodynamic at 4 h: > 2700 µM
[4]
  IC50: 1000 nM
[5]
  selectivity ratio: 14.7
Escherichia coli
  Activity: inactive
[6]
  deltaH: -25.8 kcal/mol
[7]
  CLint scaled at 2 µM: 60 mL/min/kg
[8]
  MIC: 0.4 µM (≈ 0.145 µg/mL)
Staphylococcus aureus
  Activity: inactive
[9]
  Papp at 5 h, 10 µM: 0.03 ×10⁻⁶ cm/s
[10]
  Ki: 430 nM
[11]
  Ki: 410 nM
[12]
  deltaG: -8.3 kcal/mol
[13]
  selectivity ratio: 30.5
Acinetobacter baumannii
  Activity: inactive
[14]
  CC50 at 72 h: 5900 nM
[15]
  CC50 at 72 h: 11100 nM
[16]
  CC50 at 72 h: 12200 nM
[17]
  selectivity ratio: 21.2
[18]
  remaining at 24 h, up to 10 µM: 100%
[19]
  half-life at 2 µM: 5.9 min
[20]
  TDI: inactive
[21]
  Kd: 870 nM
[22]
  solubility thermodynamic at 4 h: 38 µM (≈ 13.8 µg/mL)
Klebsiella pneumoniae
  Activity: inactive
[23]
  degraded at 24 h, up to 10 µM: > 30%
[24]
  deltaS: -55.7 cal/mol/K
[25]
  remaining at 24 h, up to 10 µM: 68%
[26]
  Ki: 620 nM
[27]
  selectivity ratio: 27.7

## NNC(=O)c1ccncc1 [ISONIAZID]
[28]
  Activity: Active
[8]
  MIC: 2.3 µM (≈ 0.315 µg/mL)
[29]
  Kd: < 0.4 nM
[30]
  Ki: 0.75 nM
[31]
  Activity: Active
[32]
  Ki: 16 nM

Reference: ChEMBL document CHEMBL5385869, “Novel 4-aminoquinolines: Synthesis, inhibition of the Mycobacterium tuberculosis enoyl-acyl carrier protein reductase, antitubercular activity, SAR, and preclinical evaluation” (Eur J Med Chem, 2023)
